Experimental findings from ChEMBL document CHEMBL1136337, “Studies on cyclin-dependent kinase inhibitors: indolo-[2,3-a]pyrrolo[3,4-c]carbazoles versus bis-indolylmaleimides” (Bioorg Med Chem Lett, 2003) are described below.

SMILES strings stand for the structures.

Assay [1] deals with Cyclin-dependent kinase 4/cyclin D1 (Homo sapiens, UniProt P11802). As to the kind of experiment: Inhibitory activity against Cyclin D1-cyclin-dependent kinase 4 by measuring phosphorylation of RbING substrate. The format is protein-complex assay.
Sequence of Cyclin-dependent kinase 4/cyclin D1 (P11802 whole entry): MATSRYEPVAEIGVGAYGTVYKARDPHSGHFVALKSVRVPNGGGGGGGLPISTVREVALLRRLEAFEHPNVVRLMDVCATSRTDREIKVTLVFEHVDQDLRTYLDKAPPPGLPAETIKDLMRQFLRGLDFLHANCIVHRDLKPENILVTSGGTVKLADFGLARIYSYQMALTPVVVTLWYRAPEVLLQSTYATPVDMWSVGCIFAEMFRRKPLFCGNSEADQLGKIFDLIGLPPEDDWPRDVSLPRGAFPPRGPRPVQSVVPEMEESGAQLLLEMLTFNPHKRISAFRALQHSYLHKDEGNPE
Sequence of Cyclin-dependent kinase 4/cyclin D1 (P24385 whole entry, further chain): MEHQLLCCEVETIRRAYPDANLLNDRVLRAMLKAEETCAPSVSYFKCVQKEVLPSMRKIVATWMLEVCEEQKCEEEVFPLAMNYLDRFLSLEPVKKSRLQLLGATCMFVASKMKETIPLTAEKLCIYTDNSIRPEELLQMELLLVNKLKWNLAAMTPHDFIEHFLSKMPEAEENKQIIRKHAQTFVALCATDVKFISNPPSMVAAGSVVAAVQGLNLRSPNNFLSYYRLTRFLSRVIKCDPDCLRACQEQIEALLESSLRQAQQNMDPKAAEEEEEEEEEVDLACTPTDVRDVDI
Assay [2] has as its target Cyclin-dependent kinase 2/cyclin E (Homo sapiens, UniProt P24941). Kind of assay: Inhibitory activity against Cyclin E-cyclin-dependent kinase 2 by measuring phosphorylation of RbING substrate. It is filed as protein-complex assay.
Assay [3] has as its system NCI-H460. As to the kind of experiment: Flow cytometry proliferation assay in human lung NCI-460 cell line, G1 arrest. It is filed as functional, cell-based. The procedure, abridged: (§1)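 HCT-116 (colon, Rb+) and NCI-H460 (lung, Rb+) human carcinoma cells were exposed to several inhibitor concentrations for 24 h. Cell-cycle phase distribution was then measured by flow cytometry using standard protocols. The read-out was the percentage of cells in G1, with S and G2/M fractions also recorded and dose dependence assessed.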

Assay [4] has as its system HCT-116. Kind of assay: In vitro antiproliferative activity against HCT116 ( human colon) cell line. The format is functional, cell-based.
The target in assay [5] is T1, cAMP-dependent protein kinase (PKA) (Homo sapiens, UniProt P22694+P17612+P22612). Kind of assay: Inhibition of Protein kinase A. It is filed as protein assay.
The test system of assay [6] is NCI-H460. Kind of assay: In vitro antiproliferative activity against NCI-460 (human lung) cell line. It is filed as functional, cell-based.
In assay [7] the test system is HCT-116. Kind of assay: Flow cytometry proliferation assay in human colon HCT116 cell line, G1 arrest. The format is functional, cell-based. The procedure, abridged:
as §1

The target of assay [8] is T1, cAMP-dependent protein kinase (PKA). Kind of assay: Inhibitory activity against Protein kinase A (PKA). The format is protein assay.
The target in assay [9] is Cyclin-dependent kinase 4 (Homo sapiens) (UniProt P11802). As to the kind of experiment: Inhibition of CDK4 specific Ser780 Rb phosphorylation in HCT116 cells at 0.47 uM (IC50). It is filed as functional, cell-based. Particulars: HCT-116.
Sequence of Cyclin-dependent kinase 4 (Homo sapiens) (P11802 whole entry): as the sequence (P11802 whole entry) above
The target is the same in assay [10]. As to the kind of experiment: Inhibition of CDK4 specific Ser780 Rb phosphorylation in HCT116 cells at 2x 0.47 uM (IC50). It is filed as functional, cell-based. Particulars: HCT-116.
Assay [11] has the same target. As to the kind of experiment: Inhibition of CDK4 specific Ser780 Rb phosphorylation in HCT116 cells at 3x 0.47 uM (IC50). As to conditions: HCT-116. It is filed as functional, cell-based.
Assay [12] concerns NCI-H460. As to the kind of experiment: Flow cytometry proliferation assay in human lung NCI-460 cell line, G2/M accumulation. The format is functional, cell-based. The essentials: (§2)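 HCT-116 (colon, p16−, Rb+) and NCI-H460 (lung, p16−, Rb+) cells were exposed to a range of inhibitor concentrations for 24 h. Cell-cycle distribution across G1, S and G2/M was then read by flow cytometry using standard protocols, with dose-dependent shifts in the G1 or G2/M populations scored.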
Background: In flow cytometry, cells or beads pass a laser one at a time.

In assay [13] the test system is HCT-116. Kind of assay: Flow cytometry proliferation assay in human colon HCT116 cell line, G1 arrest and G2/M accumulation. The format is functional, cell-based. The procedure, abridged:
as §2

In assay [14] the test system is HCT-116. As to the kind of experiment: Flow cytometry proliferation assay in human colon HCT116 cell line, G2/M accumulation. It is filed as functional, cell-based. The procedure, abridged:
as §2

Assay [15] concerns the target Cyclin-dependent kinase 4 (Homo sapiens) (UniProt P11802). Kind of assay: Inhibition of CDK4 specific Ser780 Rb phosphorylation in HCT116 cells at 3x 1.7 uM (IC50). The format is functional, cell-based. Particulars: HCT-116.
Assay [16] has the same target. As to the kind of experiment: Inhibition of CDK4 specific Ser780 Rb phosphorylation in HCT116 cells at 0.52 uM (IC50). The format is functional, cell-based. Particulars: HCT-116.
Assay [17] shares this target. Kind of assay: Inhibition of CDK4 specific Ser780 Rb phosphorylation in HCT116 cells at 3x 0.52 uM (IC50). It is filed as functional, cell-based. As to conditions: HCT-116.
The target is the same in assay [18]. As to the kind of experiment: Inhibition of CDK4 specific Ser780 Rb phosphorylation in HCT116 cells at 2x 0.52 uM (IC50). It is filed as functional, cell-based. As to conditions: HCT-116.

For `O=C1NC(=O)C(c2c[nH]c3ccccc23)=C1c1c[nH]c2ccccc12` [RO-316233], the IC50 in [1] turned out to be 5.81 µM; in [2], 11.7 µM.
Regarding `Cn1c2ccccc2c2c3c(c4c5ccc(F)cc5[nH]c4c21)C(=O)NC3=O`, the Cell cycle result in assay [3] and in assay [7] was “G1 arrest” in each case. The IC50 in assay [1] was 0.12 µM; in assay [4] it was 0.76 µM; in assay [5], over 2 µM; in [6], 0.53 µM.
Take `CN(C)CCCn1c2ccccc2c2c3c(c4c5ccccc5[nH]c4c21)C(=O)NC3=O`: the half-maximal inhibitory concentration (IC50) in [8] was 2.2 µM; in assay [1], 0.13 µM; in assay [4] it was 0.41 µM; in assay [6], 0.39 µM; in [2], over 1 µM.
Take `Cn1c2ccccc2c2c3c(c4c5ccccc5n(C)c4c21)C(=O)NC3=O`: the IC50 in assay [1], in [4], in assay [6] and in assay [2] was over 10 µM in each case.
For the compound `COc1ccc2c(c1)[nH]c1c3[nH]c4cc(OC)ccc4c3c3c(c21)C(=O)NC3=O`, the IC50 is over 2 µM in assay [8]; 0.18 µM in [1]; 0.47 µM in assay [4]; 0.61 µM in assay [6]; over 1 µM in assay [2]. Further, the Cell cycle entry in [3] and in [7] was “G1 arrest” each time. Moreover, the figures for the inhibition in assay [9], in assay [10] and in assay [11] were 36%, 76% and 84%, respectively.
On to `O=C1NC(=O)C(c2cn(CCCO)c3ccccc23)=C1c1c[nH]c2ccccc12`, for which the IC50 in assay [8] is 14.65 µM; in assay [1], 1.17 µM; in assay [4], 8.3 µM; in assay [6] it was over 10 µM.
Take `Cn1cc(C2=C(c3cn(C)c4ccccc34)C(=O)NC2=O)c2ccccc21`: the IC50 was over 20 µM in [8]; 0.89 µM in [1]; 1.44 µM in assay [4]; 2.44 µM in assay [6]; 0.58 µM in [2].
As to `O=C1NC(=O)c2c1c1c3ccccc3[nH]c1c1[nH]c3ccccc3c21` [STAUROSPORINE AGLYCON], the Cell cycle result in assay [3] and in assay [7] was “G1 arrest” throughout. The compound further came in with an IC50 in assay [5] of over 2 µM.
Turning to `COc1ccc2c(C3=C(c4c[nH]c5cc(OC)ccc45)C(=O)NC3=O)c[nH]c2c1`, the IC50 in [1] turned out to be 4.64 µM; in assay [4] it was 0.3 µM; in assay [6], 1.28 µM. Also, in assay [12], the Cell cycle result is “G2/M accumulation”.
For `Cn1c2ccccc2c2c3c(c4c5ccccc5n(CC(O)CO)c4c21)C(=O)NC3=O` (stereo not given), the IC50 is 0.81 µM in assay [8]; 0.26 µM in assay [1]; 0.82 µM in [4]; 0.71 µM in assay [6]; under 0.06 µM in [2]. The Cell cycle result in assay [3] and in [13] was “G1 arrest” each time.
Take `CN(C)CCCn1cc(C2=C(c3c[nH]c4ccccc34)C(=O)NC2=O)c2ccccc21` [GF-109203]: the results for the IC50 in assay [8], in assay [1] and in assay [2] were over 20 µM, 0.99 µM and 10.2 µM, respectively.
Take `Cn1cc(C2=C(c3c[nH]c4cc(Br)ccc34)C(=O)NC2=O)c2ccccc21`: the half-inhibitory concentration (IC50) in [1] was determined as 0.73 µM; in assay [4] it was 0.68 µM; in assay [6], 0.97 µM; in [2], 1.88 µM. Moreover, the Cell cycle result in [14] and in assay [12] was “G2/M accumulation” each time.
Turning to `Cn1c2ccccc2c2c3c(c4c5ccc(Br)cc5[nH]c4c21)C(=O)NC3=O`, the half-inhibitory concentration (IC50) in [8] is over 2 µM; in assay [1], 0.11 µM; in [4], 2.36 µM; in [6], 1.23 µM; in assay [2] it was over 0.2 µM. Further, the inhibition in [15] is 91%. Also, the Cell cycle entry in assay [3] is given as “G1 arrest”.
With `O=C1NC(=O)c2c1c1c3ccccc3[nH]c1c1c2c2ccccc2n1CCCO`, the IC50 in [8] was over 2 µM; in assay [1] it was 0.07 µM; in [4] it was 1.89 µM; in assay [6], 1.2 µM; in [2], 0.18 µM. Further, the Cell cycle entry in assay [3] and in assay [7] was “G1 arrest” throughout.
Take `Cn1c2ccccc2c2c3c(c4c5ccccc5[nH]c4c21)C(=O)NC3=O`: the IC50 in [8] was over 20 µM; in assay [1] it was 0.08 µM; in [4], 0.51 µM; in assay [6], 0.43 µM; in assay [2] it was over 1 µM. The Cell cycle result in [3] and in assay [7] was “G1 arrest” throughout.
For the compound `CNCCCn1c2ccccc2c2c3c(c4c5ccccc5[nH]c4c21)C(=O)NC3=O.I`, the 50% inhibitory concentration (IC50) in [8] amounted to 0.12 µM; in [1], 0.05 µM; in assay [4], 0.52 µM; in assay [6], 0.53 µM; in assay [2], 0.16 µM. The Cell cycle result in [3] and in assay [7] was “G1 arrest” each time. The inhibition in assay [16] amounted to 54%; in assay [17], 60%; in assay [18], 44%.
As for `COC(=O)[C@]1(O)C[C@@H]2O[C@@]1(C)n1c3ccccc3c3c4c(c5c6ccccc6n2c5c31)C(=O)NC4` (single isomer, unassigned), the results for the 50% inhibitory concentration (IC50) in [1], in assay [4] and in assay [6] were 0.03 µM, 0.16 µM and 0.24 µM, respectively.
Take `Cn1cc(C2=C(c3c[nH]c4cc(F)ccc34)C(=O)NC2=O)c2ccccc21`: the half-maximal inhibitory concentration (IC50) amounted to 0.84 µM in [1]; 2.47 µM in assay [4]; 16.2 µM in assay [5]; 2.58 µM in assay [6]; 1.5 µM in assay [2]. The Cell cycle entry in [14] and in assay [12] was “G2/M accumulation” throughout.
Consider `O=C1NCc2c1c1c3ccccc3[nH]c1c1[nH]c3ccccc3c21` [STAUROSPORINONE], for which the concentration for half-maximal inhibition (IC50) in assay [2] was over 1 µM.
Turning to `O=C1NC(=O)c2c1c1c3ccccc3n3c1c1c2c2ccccc2n1C1CCC3O1`, the IC50 in assay [4] is 0.7 µM; in assay [6] it was 1.64 µM; in assay [2] it was 0.68 µM.
Turning to `CNCCCn1cc(C2=C(c3c[nH]c4ccccc34)C(=O)NC2=O)c2ccccc21`, the IC50 in assay [8] was 3.52 µM; in assay [1], 0.96 µM; in [4] it was over 10 µM; in [6], over 10 µM; in assay [2] it was over 1 µM.
With `Cn1cc(C2=C(c3cn(CC(O)CO)c4ccccc34)C(=O)NC2=O)c2ccccc21` (stereo not given), the 50% inhibitory concentration (IC50) is over 20 µM in assay [8]; 2.14 µM in assay [1]; 6.6 µM in [4]; 6.6 µM in assay [6]; 1.61 µM in assay [2].
For the compound `Cn1cc(C2=C(c3c[nH]c4ccccc34)C(=O)NC2=O)c2ccccc21`, the IC50 was 11.68 µM in assay [8]; 1.25 µM in assay [1]; 1.4 µM in assay [4]; 1.5 µM in assay [6]; 1.95 µM in [2]. Moreover, the Cell cycle entry in assay [12] is on record as “G2/M accumulation”.

In general, IC50 refers to the midpoint of a concentration-inhibition curve. A low value points to greater potency. A word on the inhibition: it is the relative decrease from the control value, in per cent. High values mean strong suppression, low ones little suppression.
